Source: publication PMC6425477 (ACS chemical biology, 2018)

Assays:
[1] = test system: D456 GBM PDX cells; assay: Cell growth; format: cell-based, human
Method in brief: (§1)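 D456 pediatric primary GBM PDX cells and normal human astrocytes were treated in the same manner with test compound (DMSO stock) at 5, 20 and 50 μM for 7 days. Growth was read by cell titer. IC50 came from non-linear regression. D456 and NHA were compared by one-way ANOVA with Dunnett's multiple comparisons.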

[2] = test system: D456 GBM PDX cells; assay: 2-deoxyglucose; format: cell-based, human
[3] = test system: normal human astrocytes (NHAs); assay: Cell growth / toxicity in normal human astrocytes; format: cell-based; settings: for growth inhibition of GBM PDX cells compared to NHAs: D456 GBM PDX vs NHAs, 5, 20, 50 μM, 7 days
Method in brief: as §1

[4] = test system: GBM PDX cells; assay: Extracellular flux analysis glycolytic stress test; format: cell-based, human; settings: 50 μM; for increase in ECAR following the addition of oligomycin: 4 hours
Method in brief: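 Glycolysis stress test on a Seahorse XF96 flux analyzer in GBM PDX cells. Cells were glucose-starved with test compound at 50 μM for 4 h, then given glucose, oligomycin and 2-DG in turn. Glycolysis = ECAR after glucose minus basal. Capacity and reserve are derived from ECAR before and after 2-DG and oligomycin. Two experiments, n=6; mean ± sem; Student's t-test versus control.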

[5] = test system: D456 GBM PDX cells; assay: Glucose uptake; format: cell-based, human
Method in brief: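 D456 GBM PDX cells were given test compound over a range of concentrations. Glucose uptake was read by 2-NBDG, per the manufacturer's protocol. IC50 for glucose uptake came from a curve-fit model.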

[6] = test system: GBM PDX cell lines, D456, GBM157, and 1016; assay: 2-NBDG glucose uptake in three GBM PDX cell lines; format: cell-based, human; settings: 50 μM; all cells tested (D456, GBM157, 1016)
Method in brief: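 2-NBDG uptake in D456, GBM157 and 1016 GBM PDX cells, run per the manufacturer's protocol. Test compound (DMSO stock) at 50 μM. Data averaged from 2 experiments with n=3 per group. Compared by one-way ANOVA with Tukey's multiple comparisons.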

[7] = test system: GLUT1; settings: pharmacological inhibition of GLUT1; cited from earlier work
[8] = dose-response, Supporting Information Figure 3c

What does the source list for `O=C1CC(c2ccc(-c3ccn[nH]3)s2)c2cc(N3CCNC3=O)ccc2N1` (stereo not shown) [SRI-37683]?
inhibition of D456 GBM PDX cell growth (in words) ([1]; 5 μM): almost completely inhibited; decrease in glucose uptake (2-DG) [2]: approximately 40%; glucose uptake compared to control (2-DG) [2]: 60%; toxicity to NHAs [3]: minimal toxicity; growth inhibition of GBM PDX cells compared to NHAs [3]: significantly stronger growth inhibition; glycolytic capacity (ECAR before 2-DG minus ECAR after 2-DG) [4]: decrease; glycolytic reserve capacity (ECAR after Oligo minus ECAR before Oligo) [4]: decrease; increase in ECAR following the addition of oligomycin [4]: inhibited an increase in ECAR; ECAR ascribed to glycolysis after injection of glucose ([4]; 4 hours glucose starvation before glucose): significantly inhibited; plateau of glucose uptake inhibition [5, 8]: ~50%; threshold concentration at which glucose uptake inhibition plateaus [5, 8]: approximately 3 μM; inhibition of glucose uptake (2-NBDG) [6]: 40–50%

With `O=C1CC(c2cccc3[nH]ccc23)c2ccc(NC(=O)c3cccnc3)cc2N1` (stereo not shown) [SRI-37684] as the compound, how does the IC50 ([1]; read-out: IC50 for growth inhibition, D456 GBM PDX cells, 7 days) read?
The IC50 was 8.6 µM.

What about the “decrease in glucose uptake (2-DG)” value [2] of the same compound?
Its value is ~50%.

What about the “glucose uptake compared to control (2-DG)” value [2] of the same compound?
The value was 50%.

And the “toxicity to NHAs” value [3]?
Its value is “minimal toxicity”.

And the “growth inhibition of GBM PDX cells compared to NHAs” value [3]?
Its value is “significantly stronger growth inhibition”.

And the “glycolytic capacity (ECAR before 2-DG minus ECAR after 2-DG)” value [4]?
The value was “decrease”.

What about the “glycolytic reserve capacity (ECAR after Oligo minus ECAR before Oligo)” value [4] of the same compound?
Its value is “decrease”.

And the “increase in ECAR following the addition of oligomycin” value [4]?
Its value is “inhibited an increase in ECAR”.

And the IC50 ([5]; read-out: IC50 for glucose uptake, Supporting Information Figure 3c)?
Its IC50 is 33 µM.

And the “inhibition of glucose uptake (2-NBDG)” value [6]?
The value was 40–50%.

With `O=C(Oc1cccc(F)c1OC(=O)c1cccc(O)c1)c1cccc(O)c1` [WZB117, 2-Fluoro-6-(m-hydroxybenzoyloxy) Phenyl m-Hydroxybenzoate] as the compound, how does the “tumor formation capabilities of TICs” value [7] read?
The value was “decrease the tumor formation capabilities of TICs”.

For `O=c1c(-c2ccc(O)cc2)coc2cc(O)cc(O)c12` [genistein, reference compound], which “GBM PDX cell growth (in words)” value ([1]; GBM PDX cells, line not given, Supplementary Figure 5b) is on record?
The value was “did reduce GBM PDX cell growth”.

And the “inhibition of glucose uptake (in words)” value ([5]; D456 GBM PDX cells, Supporting Information Figures 4 and 5)?
The value was “inhibited glucose uptake”.
